Test results from ChEMBL document CHEMBL2176965, “Synthesis and biological investigations of nitric oxide releasing nateglinide and meglitinide type II antidiabetic prodrugs: in-vivo antihyperglycemic activities and blood pressure lowering studies” (J Med Chem, 2012).
Activity calls are given as the source filed them. No cut-off for these calls is given here.

How the values were obtained:
[1] = Induction of NO release in PBS buffer in presence of rat serum at pH 7.4 incubated for 24 hrs; design: concentration or dose not given beside the values; details: pH 7.4, 24 h
Method in brief: (§1)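 Compound (2.4 mL of 5.0 × 10−2 mM) incubated at 37 °C in PBS pH 7.4 with 90 μL rat serum, a source of nonspecific esterases, for 1, 3, 6 or 24 h. NO measured as nitrite by Griess reaction and expressed as % released.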

Mus musculus [2] = experiment: Antihypertensive activity in C57BL/6 mouse assessed as reduction in systolic blood pressure at 63.01 umol/kg, po after 6 hrs (reference value: 126.2 mmHg); assay type: functional, Artery
Rattus norvegicus [3] = organism: Rattus norvegicus; experiment: Activation of soluble guanylyl cyclase in rat superior mesenteric arteries assessed as reversal of phenylephrine-induced tone at 1 uM by wire myography
Method in brief: (§2)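 Denudation confirmed by no relaxation to acetylcholine (10 μM). Tone raised to 75% of maximal with phenylephrine (1−3 μM). Compounds added at 1 μM, without or with ODQ (10 μM), a soluble guanylyl cyclase inhibitor.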

Rattus norvegicus [4] = experiment: Induction of hyperglycemia in streptozotocin-induced diabetic Sprague-Dawley rat assessed as increase in blood glucose level at 63.01 umol/kg, po after 24 hrs relative to control; details: in vivo
[5] = Induction of NO release in PBS buffer in presence of rat serum at pH 7.4 incubated for 3 hrs; design: concentration or dose not given beside the values; details: pH 7.4, 3 h
[6] = Induction of NO release in PBS buffer in presence of rat serum at pH 7.4 incubated for 1 hr; design: concentration or dose not given beside the values; details: pH 7.4, 1 h; method in brief: as §1
Mus musculus [7] = experiment: Effect on heart rate in C57BL/6 mouse at 63.01 umol/kg, po after 1 hr (reference value: 449 bpm); assay type: ADME, organism-based; details: in vivo
Rattus norvegicus [8] = experiment: Antihyperglycemic activity in streptozotocin-induced diabetic Sprague-Dawley rat assessed as reduction in blood glucose level at 63.01 umol/kg, po after 3 hrs relative to control; assay type: functional; design: scale not given: the % may be the effect or the level left
Method in brief: (§3)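 Male Sprague−Dawley rats (300−350 g) made diabetic with streptozotocin 65 mg/kg ip in citrate buffer pH 4.5, nonfasting. Animals with blood glucose 20−30 mmol/L at 48 h were selected, n = 4 per group. Oral dose 63.01 μmol/kg in water with 1% methyl cellulose; vehicle controls. Tail-vein glucose read by glucometer at 1, 3, 6, 24 h; change expressed as % of the 0 h level.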

[9] = Induction of NO release in PBS buffer in presence of rat serum at pH 7.4 incubated for 6 hrs; design: concentration or dose not given beside the values; details: pH 7.4, 6 h; method in brief: as §1
Mus musculus [10] = experiment: Antihypertensive activity in C57BL/6 mouse assessed as reduction in systolic blood pressure at 63.01 umol/kg, po after 1 hr (reference value: 126.5 mmHg); assay type: functional, Artery
[11] = Induction of NO release in PBS buffer at pH 7.4 incubated for 1 hr; assay type: physicochemical; design: concentration or dose not given beside the values; details: pH 7.4, 1 h
Method in brief: (§4)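 Compound (2.4 mL of 5.0 × 10−2 mM) incubated at 37 °C in phosphate buffer pH 7.4 for 1, 4, 6 or 24 h. Released NO quantified indirectly as nitrite by Griess reaction and expressed as % NO released.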

Rattus norvegicus [12] = experiment: Induction of hyperglycemia in streptozotocin-induced diabetic Sprague-Dawley rat assessed as increase in blood glucose level at 63.01 umol/kg, po after 24 hrs relative to control; assay type: organism-based; details: in vivo; method in brief: as §3
Mus musculus [13] = experiment: Effect on heart rate in C57BL/6 mouse at 63.01 umol/kg, po after 6 hrs (reference value: 439 bpm); assay type: ADME, organism-based; details: in vivo
Rattus norvegicus [14] = experiment: Antihyperglycemic activity in streptozotocin-induced diabetic Sprague-Dawley rat assessed as reduction in blood glucose level at 63.01 umol/kg, po after 6 hrs relative to control; assay type: functional; design: scale not given: the % may be the effect or the level left; method in brief: as §3
[15] = Induction of NO release in PBS buffer at pH 7.4 incubated for 4 hrs; assay type: physicochemical; design: concentration or dose not given beside the values; details: pH 7.4, 4 h; method in brief: as §4
Rattus norvegicus [16] = experiment: Antihyperglycemic activity in streptozotocin-induced diabetic Sprague-Dawley rat assessed as reduction in blood glucose level at 63.01 umol/kg, po after 1 hr relative to control; assay type: functional; design: scale not given: the % may be the effect or the level left; method in brief: as §3
Mus musculus [17] = experiment: Effect on heart rate in C57BL/6 mouse at 63.01 umol/kg, po after 3 hrs (reference value: 448 bpm); assay type: ADME, organism-based; details: in vivo
[18] = Induction of NO release in PBS buffer at pH 7.4 incubated for 24 hrs; assay type: physicochemical; design: concentration or dose not given beside the values; details: pH 7.4, 24 h; method in brief: as §4
[19] = Induction of NO release in PBS buffer at pH 7.4 incubated for 6 hrs; assay type: physicochemical; design: concentration or dose not given beside the values; details: pH 7.4, 6 h; method in brief: as §4
Rattus norvegicus [20] = organism: Rattus norvegicus; experiment: Activation of soluble guanylyl cyclase in rat superior mesenteric arteries assessed as reversal of phenylephrine-induced tone in presence of ODQ at 1 uM by wire myography; method in brief: as §2
Mus musculus [21] = experiment: Antihypertensive activity in C57BL/6 mouse assessed as reduction in diastolic blood pressure at 63.01 umol/kg, po after 3 hrs; assay type: functional, organism-based; details: Artery
Mus musculus [22] = experiment: Antihypertensive activity in C57BL/6 mouse assessed as reduction in mean blood pressure at 63.01 umol/kg, po after 1 to 3 hrs; assay type: functional, organism-based
Mus musculus [23] = experiment: Antihypertensive activity in C57BL/6 mouse assessed as reduction in systolic blood pressure at 63.01 umol/kg, po after 3 hrs (reference value: 118.3 mmHg); assay type: functional, Artery
Rattus norvegicus [24] = experiment: Antihyperglycemic activity in streptozotocin-induced diabetic Sprague-Dawley rat assessed as reduction in blood glucose level at 63.01 umol/kg, po after 24 hrs relative to control; assay type: functional, organism-based; method in brief: as §3
Mus musculus [25] = experiment: Antihypertensive activity in C57BL/6 mouse assessed as reduction in diastolic blood pressure at 63.01 umol/kg, po after 1 to 3 hrs; assay type: functional, organism-based; details: Artery

Row | SMILES | Activity [1] | Activity (Mus musculus [2]) | Activity (Rattus norvegicus [4]) | Activity [5] | Activity [6] | Activity (Mus musculus [7]) | Activity (Rattus norvegicus [8]) | Activity [9] | Activity (Mus musculus [10]) | Activity [11] | Activity (Rattus norvegicus [12]) | Activity (Mus musculus [13]) | Activity (Rattus norvegicus [14]) | Activity [15] | Activity (Rattus norvegicus [16]) | Activity (Mus musculus [17]) | Activity [18] | Activity [19] | Activity (Mus musculus [22]) | Activity (Rattus norvegicus [24]) | further results
1 | CC(C)[C@H]1CC[C@H](C(=O)N[C@H](Cc2ccccc2)C(=O)OCCO[N+](=O)[O-])CC1 | 6.3% | 103.4 mmHg | Non-toxic | 1.9% | 1.3% | 454 bpm | 13.4% | 3.9% | 129.9 mmHg | 6.7% | Non-toxic | 435 bpm | 20.5% | 7.5% | 8.2% | 458 bpm | 9.2% | 7.7% | – | – | Activity (Rattus norvegicus [3]): Active; Activity (Rattus norvegicus [20]): inactive
2 | CC(C)[C@H]1CC[C@H](C(=O)N[C@H](Cc2ccccc2)C(=O)OCO/N=[N+](/[O-])N2CCCC2)CC1 | 65.3% | 134.3 mmHg | – | 47.2% | 40.2% | 454 bpm | 22.6% | 50.1% | 108.4 mmHg | 6.7% | 48.7% | 435 bpm | inactive | 6.8% | 8.1% | 458 bpm | 59.9% | 52.7% | Active | – | Activity (Mus musculus [21]): inactive; Activity (Mus musculus [23]): 106.2 mmHg
3 | CC(C)[C@H]1CC[C@H](C(=O)N[C@H](Cc2ccccc2)C(=O)O)CC1 [NATEGLINIDE] | – | – | – | – | – | – | 26.4% | – | – | – | – | – | 30.6% | – | 13.8% | – | – | – | – | – | –
4 | COc1ccc(Cl)cc1C(=O)NCCc1ccc(C(=O)OCO/N=[N+](\[O-])N2CCCC2)cc1 | 60.5% | 103.4 mmHg | Non-toxic | 51.7% | 37.6% | 454 bpm | 12.5% | 59.2% | 90.3 mmHg | 5.1% | Non-toxic | 435 bpm | – | 5.7% | 20% | 458 bpm | 8.9% | 7.2% | Active | inactive | Activity (Mus musculus [25]): Active
5 | COc1ccc(Cl)cc1C(=O)NCCc1ccc(C(=O)O)cc1 [MEGLITINIDE] | – | – | – | – | – | – | 8.8% | – | – | – | – | – | Active | – | 30.5% | – | – | – | – | inactive | –
6 | CCN(CC)/[N+]([O-])=N\OCOC(=O)[C@@H](Cc1ccccc1)NC(=O)[C@H]1CC[C@H](C(C)C)CC1 | 72.2% | 134.4 mmHg | Non-toxic | 50.2% | 44.9% | 454 bpm | 23.5% | 57.2% | 113 mmHg | 4.4% | Non-toxic | 435 bpm | 34.1% | 5.1% | 21.1% | 458 bpm | 61.3% | 58.8% | Active | – | Activity (Rattus norvegicus [3]): Active; Activity (Mus musculus [23]): 98.1 mmHg; Activity (Mus musculus [25]): Active; Activity (Rattus norvegicus [20]): inactive
7 | COc1ccc(Cl)cc1C(=O)NCCc1ccc(C(=O)OCCO[N+](=O)[O-])cc1 | 3.8% | 103.4 mmHg | Non-toxic | 2.3% | 2.1% | 454 bpm | 12.5% | 2.6% | 105.8 mmHg | 4.1% | Non-toxic | 435 bpm | Active | 7.2% | 20% | 458 bpm | 9.4% | 7.7% | Active | inactive | Activity (Mus musculus [25]): Active
8 | CCN(CC)/[N+]([O-])=N/OCOC(=O)c1ccc(CCNC(=O)c2cc(Cl)ccc2OC)cc1 | 63.6% | 103.4 mmHg | Non-toxic | 55.9% | 54.5% | 454 bpm | 12.5% | 61.5% | 96.8 mmHg | 4.2% | Non-toxic | 435 bpm | Active | 6% | 20% | 458 bpm | 6.5% | 6.1% | Active | inactive | Activity (Mus musculus [25]): Active
